Assay results as given in ChEMBL document CHEMBL1149300, “Novel retinoic acid metabolism blocking agents endowed with multiple biological activities are efficient growth inhibitors of human breast and prostate cancer cells in vitro and a human breast tumor xenograft in nude mice” (J Med Chem, 2004).
The source made the active and inactive calls. The calls are words filed in the database; no cut-off is given here.

Assays:
[1] = Inhibition of ATRA hydroxylase in Syrian golden hamster liver microsome assessed ATRA metabolism using [11.12-3H]-ATRA; assay type: microsomes, Mesocricetus auratus
Summary of the method: (§1)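 Microsomes from male Syrian golden hamster liver, or from T47D cells pretreated with 1 µM ATRA. Incubation in 0.1 M phosphate buffer pH 7.4 with NADPH, MgCl2 and BSA, inhibitor in DMSO; 3 min preincubation at 37 °C, then [11,12-3H]-ATRA for 30 min at 37 °C under oxygen. Ethyl acetate extraction, reverse-phase HPLC with radiometric detection; percent polar metabolites; IC50 from dose-response curves.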

[2] = biological target: T1, Retinoic acid receptor alpha (Homo sapiens, UniProt P10276); assay: Displacement of [11,12-3H]ARTA from RARalpha
T1 sequence (P10276 whole entry): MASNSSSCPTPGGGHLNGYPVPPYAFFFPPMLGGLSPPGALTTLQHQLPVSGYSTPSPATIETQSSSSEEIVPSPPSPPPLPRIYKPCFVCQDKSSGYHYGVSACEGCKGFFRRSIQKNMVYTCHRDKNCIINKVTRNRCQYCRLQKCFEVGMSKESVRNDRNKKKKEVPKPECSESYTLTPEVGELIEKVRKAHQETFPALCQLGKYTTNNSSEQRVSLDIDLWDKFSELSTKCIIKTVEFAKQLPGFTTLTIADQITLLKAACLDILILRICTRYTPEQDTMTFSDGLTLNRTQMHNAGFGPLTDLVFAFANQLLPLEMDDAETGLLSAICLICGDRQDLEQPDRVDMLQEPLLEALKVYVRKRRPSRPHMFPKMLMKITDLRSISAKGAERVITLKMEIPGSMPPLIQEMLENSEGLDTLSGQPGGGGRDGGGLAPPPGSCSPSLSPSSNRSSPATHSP
Summary of the method: (§2)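 Recombinant S-Tag RARα, RARβ or RARγ fusion protein extracts (10-30 µg/mL total protein) in HEPES pH 7.9 binding buffer. Incubated with 1 nM [3H]all-trans-RA and 0-500 nM test compound for 3 h at 27 °C.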

[3] = biological target: T2, Retinoic acid receptor beta (Homo sapiens, UniProt P10826); assay: Displacement of [11,12-3H]ARTA from RARbeta; summary of the method: as §2
T2 sequence (P10826 whole entry): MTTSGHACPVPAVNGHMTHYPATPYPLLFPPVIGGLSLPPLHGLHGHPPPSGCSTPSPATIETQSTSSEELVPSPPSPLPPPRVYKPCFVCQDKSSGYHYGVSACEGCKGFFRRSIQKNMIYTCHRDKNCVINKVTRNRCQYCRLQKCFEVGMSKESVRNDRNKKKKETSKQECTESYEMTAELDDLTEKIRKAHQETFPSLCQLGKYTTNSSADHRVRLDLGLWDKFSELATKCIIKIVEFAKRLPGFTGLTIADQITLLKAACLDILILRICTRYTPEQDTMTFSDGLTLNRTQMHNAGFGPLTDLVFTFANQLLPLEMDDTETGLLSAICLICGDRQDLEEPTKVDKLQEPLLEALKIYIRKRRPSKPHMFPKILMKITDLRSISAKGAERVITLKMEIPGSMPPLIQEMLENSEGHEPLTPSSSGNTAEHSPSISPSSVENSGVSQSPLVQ

[4] = Displacement of [11,12-3H]ARTA from RARgamma; design: species or system Homo sapiens
Summary of the method: as §2, with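 “°C. Nonspecific binding measured with a 200-fold excess of unlabeled RA; IC50 from dose-response curves, at least two experiments.” for “°C.”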

[5] = test system: LNCaP; assay: Induction of cell differentiation in human LNCaP cells after 6 days; assay type: functional, cell-based
Summary of the method: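 LNCaP cells given 1 µM compound, alone or with 1 µM ATRA, for 6 days. Lysates (50 µg) run on 10% SDS-PAGE and Western blotted with anti-cytokeratin 8/18, β-actin as control. ECL detection; band intensity by densitometry taken as the differentiation marker.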

[6] = biological target: T3, Cytochrome P450 26A1 (Homo sapiens, UniProt O43174); assay: Inhibition of ATRA-induced CYP26 in human MCF7 cells assessed ATRA as metabolism using [11.12-3H]-ATRA; assay type: functional, cell-based
T3 sequence (O43174 whole entry): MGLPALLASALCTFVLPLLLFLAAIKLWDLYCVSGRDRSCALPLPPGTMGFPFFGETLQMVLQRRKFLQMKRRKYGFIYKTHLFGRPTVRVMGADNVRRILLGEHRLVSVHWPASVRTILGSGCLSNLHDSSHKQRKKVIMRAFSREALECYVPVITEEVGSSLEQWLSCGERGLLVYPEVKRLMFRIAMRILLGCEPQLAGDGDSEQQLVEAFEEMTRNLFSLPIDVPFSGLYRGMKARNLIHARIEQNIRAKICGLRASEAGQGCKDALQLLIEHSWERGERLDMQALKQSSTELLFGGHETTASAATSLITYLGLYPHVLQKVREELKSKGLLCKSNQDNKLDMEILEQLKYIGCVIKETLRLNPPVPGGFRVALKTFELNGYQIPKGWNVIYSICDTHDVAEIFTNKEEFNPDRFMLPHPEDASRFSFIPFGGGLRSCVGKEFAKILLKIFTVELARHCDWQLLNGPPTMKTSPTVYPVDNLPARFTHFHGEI
Summary of the method: (§3)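 MCF-7 or T47D cells (1 × 10^6 per well) induced with 1 µM ATRA for 12-15 h, washed, then given inhibitor (0.0001-10 µM, ethanol stock) plus 0.001 µM [11,12-3H]-ATRA for 5 h. Media and cells extracted with ethyl acetate; metabolites measured by reverse-phase HPLC with radiometric detection; IC50 from dose-response curves.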

[7] = biological target: T3, Cytochrome P450 26A1; assay: Inhibition of ATRA-induced CYP26 in human T47D cells assessed as ATRA metabolism using [11.12-3H]-ATRA; assay type: functional, cell-based; summary of the method: as §3
[8] = biological target: T3, Cytochrome P450 26A1; assay: Inhibition of ATRA-induced CYP26 in human T47D cell microsome assessed as ATRA metabolism using [11.12-3H]-ATRA; assay type: functional, microsomes; summary of the method: as §1
[9] = test system: MCF7; assay: Growth inhibition of human MCF7 cells after 6 days by MTT assay; assay type: functional, cell-based; settings: MCF7, 144 h
Summary of the method: (§4)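 MCF-7 (IMEM, 5% FBS) or T47D (RPMI 1640, 10% FBS) cells, 1 × 10^4 per well, adhered ~18 h, then exposed to 0.0001-10 µM drug (ethanol) for 6 days with media and drug renewed on day 4. MTT for 2 h, formazan dissolved in DMSO, A540. Triplicate wells, 2-3 experiments; IC50 by nonlinear regression.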

[10] = test system: T47D; assay: Growth inhibition of human T47D cells after 6 days by MTT assay; assay type: functional, cell-based; settings: 144 h; summary of the method: as §4
[11] = test system: MDA-MB-231; assay: Growth inhibition of human MDA-MB-231 cells up to 10 uM after 6 days by MTT assay; assay type: functional, cell-based
[12] = test system: LNCaP; assay: Growth inhibition of human LNCaP cells after 6 days by MTT assay; assay type: functional, cell-based; settings: 144 h
Summary of the method: (§5)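 LNCaP cells (1 × 10^4) on poly-L-lysine-coated wells, attached 36 h; PC-3 cells (1 × 10^4), uncoated, attached 24 h; both in RPMI 1640. Treated with a concentration range of drug for 6 days, medium changed every 3 days. MTT read-out at 540 nm; IC50 by nonlinear regression from at least two experiments.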

[13] = test system: PC-3; assay: Growth inhibition of human PC3 cells after 6 days by MTT assay; assay type: functional, cell-based; settings: PC-3, 144 h; summary of the method: as §5
[14] = test system: MCF7; assay: Induction of apoptosis in human MCF7 cells at 1 uM for 6 days by TUNEL assay; assay type: functional, cell-based
Summary of the method: (§6)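 MCF-7 or T47D cells exposed to 1 µM compound for 6 days, then trypsinized, fixed in 1% paraformaldehyde and stored in 70% ethanol at -20 °C overnight. TdT/BrdUTP labeling (APO-BRDU TUNEL), fluorescein anti-BrdU plus PI/RNase stain; apoptotic cells counted by flow cytometry.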

[15] = test system: T47D; assay: Induction of apoptosis in human T47D cells at 1 uM for 6 days by TUNEL assay; assay type: functional, cell-based; summary of the method: as §6
[16] = test system: MCF7; assay: Reduction of tumor growth in MCF7 cells xenografted ovariectomized mouse at 0.033 mmol/kg, sc for 6 weeks relative to control; assay type: functional, Homo sapiens; design: scale not given: the % may be the effect or the level left
Summary of the method: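 Female ovariectomized nude mice received estrogen pellets. MCF-7 cells (2 × 10^6 in Matrigel) were injected sc into both flanks and grown 4-5 weeks to 200-300 mm3. Groups of n = 5 were dosed sc once daily, 6 days/week for 6 weeks, vehicle 0.3% HPC, 200 µL. Tumors were measured weekly by caliper, volume = (4/3)πr1²r2, and change was compared with vehicle controls.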

[17] = test system: MDA-MB-231; assay: Growth inhibition of human MDA-MB-231 cells after 6 days by MTT assay; assay type: functional, cell-based; settings: MDA-MB-231, 144 h
[18] = biological target: T3, Cytochrome P450 26A1; assay: Inhibition of ATRA-induced CYP26 in human MCF7 cells assessed as ATRA metabolism using [11.12-3H]-ATRA up to 10 uM; assay type: functional, cell-based
Summary of the method: (§7)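 Cells seeded at 1 × 10^6 per well and pretreated with 1 µM ATRA for 12-15 h to induce CYP26. After washing, they were incubated 5 h with inhibitor (0.0001-10 µM) plus 0.001 µM [11,12-3H]-ATRA; stocks were in 95% ethanol. […] IC50 was taken from dose-response curves.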

[19] = biological target: T3, Cytochrome P450 26A1; assay: Inhibition of ATRA-induced CYP26 in human T47D cells assessed as ATRA metabolism using [11.12-3H]-ATRA up to 10 uM; assay type: functional, cell-based; summary of the method: as §7

SMILES: CC1=C(/C=C/C(C)=C/C=C/C(C)=C\C(=O)O)C(C)(C)CCC1n1ccnc1 (racemic)
- IC50 [1]: 119 nM
- Ki [1]: 4.12 nM
- IC50 [2]: 100 nM
- IC50 [3]: 175 nM
- IC50 [4]: 65 nM

SMILES: CC1=C(/C=C/C(C)=C/C=C/C(C)=C/C(=O)O)C(C)(C)CCC1n1cncn1 (racemic)
- IC50 [1]: 5.84 nM
- IC50 [2]: > 1000 nM
- IC50 [3]: 1000 nM
- IC50 [4]: 700 nM

SMILES: COC(=O)/C=C(C)/C=C/C=C(C)/C=C/C1=C(C)C(n2cncn2)CCC1(C)C (racemic)
- IC50 [1]: 2 nM

SMILES: CC1=C(/C=C/C(C)=C/C=C/C(C)=C/C(=O)O)C(C)(C)CCC1n1cnnc1 (racemic)
- IC50 [1]: 46.7 nM
- IC50 [2]: 410 nM
- IC50 [3]: 250 nM
- IC50 [4]: 300 nM

SMILES: CC1=C(/C=C/C(C)=C/C=C/C(C)=C/C(=O)O)C(C)(C)CCC1n1ccnc1 (racemic)
- Activity [5]: Active
- IC50 [1]: 2.33 nM
- Ki [1]: 0.22 nM
- IC50 [6]: 10.9 nM
- IC50 [7]: 6.3 nM
- IC50 [8]: 2.4 nM
- IC50 [9]: 490 nM
- IC50 [10]: 3 nM
- Activity [11]: inactive
- IC50 [12]: 10000 nM
- IC50 [13]: 7700 nM
- IC50 [2]: 20 nM
- IC50 [3]: 175 nM
- IC50 [4]: 45 nM
- Activity [14]: Active
- Activity [15]: Active
- Activity [16]: 85.2%

SMILES: COC(=O)/C=C(C)/C=C/C=C(C)/C=C/C1=C(C)[C@H](n2ccnc2)CCC1(C)C (stereo in doubt; (+)-5)
- IC50 [7]: 6000 nM
- IC50 [8]: 800 nM

SMILES: COC(=O)/C=C(C)/C=C/C=C(C)/C=C/C1=C(C)[C@H](n2ccnc2)CCC1(C)C (stereo in doubt; (-)-5)
- IC50 ([7]; t47d): 6000 nM
- IC50 [8]: 680 nM

SMILES: CC1=C(/C=C/C(C)=C/C=C/C(C)=C/C(=O)Nc2ccc(O)cc2)C(C)(C)CCC1 [FENRETINIDE]
- IC50 [1]: 31800 nM
- IC50 [9]: 150 nM
- IC50 [17]: 7700 nM
- IC50 [12]: 7500 nM
- IC50 [13]: 3600 nM

SMILES: CC(=O)N1CCN(c2ccc(OCC3COC(Cn4ccnc4)(c4ccc(Cl)cc4Cl)O3)cc2)CC1 (centres undefined) [KETOCONAZOLE]
- IC50 [1]: 34000 nM

SMILES: Clc1cccc(C(c2ccc3[nH]cnc3c2)n2ccnc2)c1 (centres undefined) [LIAROZOLE]
- IC50 [1]: 6000 nM
- Activity [18]: Not Active
- Activity [19]: Not Active
